Experiment: Toxicity liver stage against HepG2, at 10uM
Assay type: cell-based
Set-up: test concentration 10 uM, cell line HepG2-A16-CD81EGFP
Conditions: human, HepG2-A16-CD81EGFP cells; read-out: INHIBITION
In short: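 Uninfected HepG2-A16-CD81EGFP cells, 3 × 10^3 per well, 1536-well, plated on prespotted compound at 10 μM final, parasite-free screening media added to match infected plates; puromycin 10 μM positive, DMSO 0.5% negative; run in parallel with 48 h PbLuc assay at 37 °C, 5% CO2; viability by CellTiter-Glo luminescence, normalized to controls.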

| Structure (SMILES) | cytotoxicity at 10 µM [%] |
| --- | --- |
| O=C(C1CCOCC1)N1CC[C@H](O)[C@@H]1Cc1cccnc1 | -104 |
| Cn1c(Cn2ccnc2)nnc1C1CCN(Cc2cccnc2N)CC1 | -8.37 |
| Cc1ccc(-c2noc([C@@H]3C[C@H](NC(=O)CC(C)(C)C)CN3C)n2)cc1 | 7.35 |
| O=C(Cc1cccs1)N1CCOC(c2cccc(O)c2)C1 (stereo unspecified) | 0.631 |
| CCc1cc(NCCN2CCNC2=O)n2nc(C)c(C)c2n1 | -5.81 |
| CN1C(=O)C2(CC(=O)Nc3[nH]ncc32)c2cc(F)ccc21 (stereo unspecified) | 0.488 |
| CN1CCCN(C(=O)c2ccc3c(c2)nc(N2CCOCC2)n3C)CC1 | -11.9 |
| CCOCC1CN(C(=O)Cc2ccccn2)Cc2c1cnn2CC (stereo unspecified) | -69.3 |
| COc1ccc(CCN)cc1-c1ccc(S(C)(=O)=O)cc1 | -6.23 |
| Cc1cc(C(=O)N2CCC3(C2)CN(c2ccsc2)C(=O)CN3C)[nH]n1 (stereo unspecified) | -75.2 |
| COCCN1CCC(NCc2ccc(Cl)cc2)C1 (stereo unspecified) | -5.56 |
| COc1cc2[nH]c(=O)c(CN3CCC[C@@H]3C(N)=O)cc2c(OC)c1OC | -6.84 |
| CCc1ccc(C(=O)O)cc1S(=O)(=O)Nc1ccc(=O)n(C)c1 | 11.7 |
| CCN(C)c1ncnc2c1CCN(Cc1ccc(OC)cc1)CC2 | 9.88 |
| O=C(CC1CCCC1)N1CC[C@H]2[C@H]1CCN2c1nncs1 | -3.43 |
| CCCn1ncc(-c2ccnc(NC3CCCc4ccccc43)n2)c1C (stereo unspecified) | 20.6 |
| Cc1ccc(CN2CCc3c(COCC4CC4)nn(C)c3C2)s1 | 6.35 |
| Cc1nc(N(C)C2CCCCC2)ncc1C(C)NC(=O)c1cccnc1 (stereo unspecified) | -105 |
| COCc1nc(C(=O)N2CCCC(n3ccnc3C(C)C)C2)cs1 (stereo unspecified) | -30.8 |
| CCNC(=O)[C@@H]1CCCN1C(=O)c1cccc(CCC(C)(C)O)c1 | 9.91 |
| CC(C)n1[nH]c(=O)c2c1NC(=O)CSC2c1ccc(OCC(N)=O)cc1 (stereo unspecified) | 8.46 |
| CCc1nc(C)c(C(=O)N2CCCN(Cc3cnn(C)c3)CC2)s1 | -2.41 |
| COc1ncccc1C(=O)NCC(C)Oc1cccnc1 (stereo unspecified) | -8.45 |

| Structure (SMILES) | cytotoxicity at 10 µM [%] |
| --- | --- |
| COc1cc(C(C)=O)ccc1SCC(=O)Nc1cccc(C)n1 | 15.1 |
| O=C(C1CCCC1)N1CCCC(c2cccc(-n3ccnc3)n2)C1 (stereo unspecified) | -5.52 |
| COCCCN1CCC(c2nc3c([nH]2)CC(C)(C)CNC3=O)C1 (stereo unspecified) | 0.0531 |
| CCc1nc(C)sc1CNC1CCN(Cc2ccccc2)C1 (stereo unspecified) | -31.7 |
| NCc1ccccc1Sc1ccc(O)cc1 | 1.31 |
| O=C(N[C@@H]1CN(Cc2ccoc2)C[C@@H]2CCCO[C@@H]21)C1CCC1 | -95.8 |
| CS(=O)(=O)N1CCc2ccc(=O)n(CC3CCOCC3)c2CC1 | 6.4 |
| CN(C)CCN1CCOCC2(CCCN(C(=O)c3ccccn3)C2)C1 (stereo unspecified) | 6.67 |
| O=C(O)c1ccccc1-c1ccc(CN2CCOCC2)cn1 | -1.1 |
| CN(CC(F)(F)F)C(=O)c1ccc(F)c(NS(C)(=O)=O)c1 | -2.05 |
| COCCC(=O)N1CCc2nc(N3CCOCC3)nc(NC(C)C)c2C1 | -108 |
| CCC1c2cccn2CCN1C(=O)c1ccno1 (stereo unspecified) | -8.58 |
| CNC(=O)c1cc2c(nc1NCC1CC1)CCN(c1ncccn1)CC2 | 0.283 |
| CCN(CC)CCNC(=O)c1cnc(-c2ccccc2)nc1 | 12.4 |
| O=C(CCc1nccs1)N1CCN(c2ccc(Cl)cn2)CC1 | 0.665 |
| Cc1cc(C)c(N(CC(O)CNCc2ccco2)S(C)(=O)=O)c(C)c1 (stereo unspecified) | -12.5 |
| Cc1ccc(N2CCCC(NCC(=O)Nc3cc(C)nn3C)C2)nn1 (stereo unspecified) | -1.18 |
| Cc1ccc(C(=O)N2CCO[C@H]3[C@H](OCCN(C)C)CC[C@@H]32)cn1 | 4.85 |
| N#CC1(NC(=O)c2ccn(-c3ccccc3Cl)n2)CCSC1 (stereo unspecified) | 0.462 |
| CC(=O)N[C@H](C)c1c(-c2ccc(Cl)cc2)noc1C(=O)O | 3.29 |
| COC(=O)C(NC(=O)c1ccc(NC2CC2)nc1)c1ccccc1 (stereo unspecified) | -9.88 |
| Cc1nc(C)n(C2CCCN(C(=O)c3ccc4nccn4c3)C2)n1 (stereo unspecified) | -12 |
| COc1ccc(C(=O)N2CCC(Nc3cccnn3)CC2)c(F)c1 | -8.96 |

| Structure (SMILES) | cytotoxicity at 10 µM [%] |
| --- | --- |
| Cc1n[nH]c(C)c1C1COCCN1C(=O)Cc1ccccc1F (stereo unspecified) | -2.46 |
| c1cnc(N2CCOCC3(C2)CN(c2nccs2)CCO3)nc1 (stereo unspecified) | -104 |
| C1CN(c2nc(C3CC3)ns2)CCS1 | -11.6 |
| Cc1noc(CN(C)CC2(O)CCCN(CCC3CCCCC3)C2=O)n1 (stereo unspecified) | -3.73 |
| COCc1cc(N2CCOC(c3ccc(Cl)cc3)C2)ncn1 (stereo unspecified) | 1.92 |
| O=C(CCc1nc(C2CC2)no1)c1ccccc1 | -6.43 |
| CCN1C(=O)CCC12CCCN(CCc1ccccc1)C2 (stereo unspecified) | -0.449 |
| Cc1cc(NC(=O)NCc2nccn2C)ccc1OC(C)C | -2.74 |
| COc1ccc(OCc2nc3cc4c(cc3c(=O)o2)OCCCO4)cc1 | 5.73 |
| c1cnn(C2CN(Cc3noc(C4CC4)n3)C2)c1 | 0.138 |
| COCCN1CCN(C(=O)C[C@@H]2C[C@@H](C(C)C)[C@H](CO)C=C2C)CC1 | 4.82 |
| Cc1cc2c(cc1C)OC1(C=C2)CCN(CC(=O)N2CCOCC2)CC1 | -10.4 |
| CCCC(C(=O)NCCc1nc(C)cs1)N(C)C (stereo unspecified) | -4.17 |
| CC(=O)NCC(=O)N1CCCC1c1ccc(CN2CCOCC2)cn1 (stereo unspecified) | -2.3 |
| N#CCCN(Cc1cccnc1)C(=O)c1cc(Cl)c[nH]1 | -18.4 |
| Cc1cnc(N2CCn3cc(CNC(=O)CC4CC4)nc3C2)nc1 | 12.3 |
| Cn1ncc2c(N3CCN(C(=O)c4ccsc4)CC3)ncnc21 | -9.27 |
| Cn1cccc1C(=O)N1CCN(CC2CC2)c2ncccc2C1 | -21.9 |
| COc1cc(CNCC(O)c2ccc(F)cc2F)cc2c1OCO2 (stereo unspecified) | -1.37 |
| CC(C)N1CC2(CCC1=O)CCN(C(=O)c1cccc(F)c1F)CC2 | -18.5 |
| CN(C)CC1(O)CCCN(Cc2cnc(-c3ccco3)nc2)CC1 (stereo unspecified) | -8.58 |
| Cc1noc(C)c1CCC(=O)N1CCOCC1CCc1cnccn1 (stereo unspecified) | -3.37 |
| c1ccc(NCc2cn3c(n2)CN(Cc2nccs2)CC3)nc1 | 10.4 |

| Structure (SMILES) | cytotoxicity at 10 µM [%] |
| --- | --- |
| Cn1c(=O)c2sccc2n(CC(=O)Nc2cccc(Cl)c2)c1=O | 5.86 |
| CCS(=O)(=O)Nc1ccc2oc(C)c(C(=O)OC)c2c1 | 5.87 |
| O=C(NCCCN1CCOCC1)c1cc(-c2ccco2)[nH]n1 | -15.4 |
| O=C(NCCc1nnc2n1CCC2)NCC1(c2ccccc2F)CC1 | 0.833 |
| C=Cc1cccc(CN2CCCn3nc(CNS(C)(=O)=O)cc3C2)c1 | 3.15 |
| Cc1nnc(N2CC[C@@]3(O)CCNC[C@H]3C2)c2ccccc12 | 2.61 |
| O=C1CCCN1Cc1nnc2n1CCN(Cc1ccco1)C2 | 0.686 |
| CCn1cnnc1CCNC(=O)CCNC(=O)c1ccccc1F | 4.49 |
| Cc1occc1CN(C)C(=O)Nc1ccc(=O)n(C)c1 | -53.5 |
| O=S(=O)(NCC1CCN(c2cnccn2)CC1)C1CC1 | 11.3 |
| Cc1ccc2[nH]c(=O)cc(C(=O)N[C@@H]3C[C@@H](CO)N(C)C3)c2c1 | 5.43 |
| CCCn1nc2c(cc1=O)CN(Cc1ccccn1)CC2 | 1.53 |
| CNC(=O)c1c(C)cccc1NCc1nnc(C2CC2)o1 | 2.41 |
| CC1(C(=O)NCc2cc(F)cc(F)c2)CCOCC1 | 4.32 |
| O=C(N[C@@H]1CN[C@H]2CCCO[C@H]21)c1cccnc1 | 5.25 |
| CCN(CC)C(=O)c1nnn(-c2ccc(C)cc2)c1C1CC1 | -8.35 |
| COc1c[nH]c(C(=O)N2CCN(c3ccccc3)CC2)cc1=O | 0.0868 |
| COCCN(Cc1cccnc1)c1nc(C)nc2oc(C)nc12 | -44.1 |
| CC(C(=O)NCc1cccc(N2CCCC2=O)c1)S(C)(=O)=O (stereo unspecified) | 2.66 |
| COc1ccccc1-c1cc(C(F)(F)F)c2c(C)nn(CC(=O)O)c2n1 | 5.25 |
| CC(Cn1cccn1)NC(=O)Nc1nncs1 (stereo unspecified) | -1.86 |
| CCc1cnc(N)nc1NCCC(=O)NC1CCCCC1 | -42.1 |
| CN(C(=O)c1ccncc1F)c1ccccc1S(C)(=O)=O | 2.23 |

| Structure (SMILES) | cytotoxicity at 10 µM [%] |
| --- | --- |
| Cc1nnn2c1COC(CNCc1ccccn1)C2 (stereo unspecified) | 0.903 |
| COc1ccc(C2CCCN2C(=O)NCCn2ccnc2)cc1OC (stereo unspecified) | -2.16 |
| Cc1nc(-c2cc(Cl)cc3c2OC(CN)C3)c[nH]1 (stereo unspecified) | -1.11 |
| CC[C@H](Nc1nc(C(C)C)nc2c1cnn2C)c1ccccc1 | -47.5 |
| Cc1cc(O)c(OCC(=O)/N=c2/[nH]c3c(s2)CCC3)cn1 | 10.4 |
| O=C1[C@@H]2CC[C@@H](CN(C3CCOCC3)C2)N1Cc1cscn1 | -7.15 |
| c1cnc(N2CCN(Cn3nccc3-c3cccnc3)CC2)nc1 | 8.99 |
| CCn1c(CC2CCN(S(=O)(=O)c3cccc(C)c3)CC2)nn(C)c1=O | 2.01 |
| COc1cccc(-c2nc3c([nH]2)CCNC3)c1F | -44.7 |
| CS(=O)(=O)NC(c1ccccc1)c1ccc2c(c1)CCCO2 (stereo unspecified) | 0.682 |
| O=C(Nc1ccccc1N1CCOC1=O)N1CCSCC1 | 3.15 |
| Cc1cnn(CC2CCCCN2C(=O)c2ccc3nnc(C)n3c2)c1 (stereo unspecified) | 7.87 |
| CC(C)n1ccnc1CN1CCCN(C(=O)COC2CCCC2)CC1 | -0.602 |
| CNC(=O)C1(c2cnccn2)CCCN1C(=O)c1ccccc1 (stereo unspecified) | -20.6 |
| CN1CCN2C[C@@H](NC(=O)c3nc4ccccc4[nH]3)C[C@H]2C1 | -0.159 |
| CNS(=O)(=O)CCCN1CCCC1c1cc(C)on1 (stereo unspecified) | -6.31 |
| Cc1ccc(F)c2c1CCCN2C(=O)Cc1c(C)nn(C)c1C | 13.6 |
| O=C(Nc1cc(C2CCOCC2)[nH]n1)c1ccc(Cl)cn1 | 0.78 |
| O=C(c1ccsc1)N1C[C@@H]2CCN(C(=O)c3cccc(F)c3)[C@@H]2C1 | 1.47 |

Source: ChEMBL document CHEMBL4513216, “Probing the Open Global Health Chemical Diversity Library for Multistage-Active Starting Points for Next-Generation Antimalarials” (ACS Infect Dis, 2020)
